Compound activity deposited in PubChem by Broad Institute.
Hits are enriched below; roughly 1.5% of the tested compounds scored in any of these assays.
dFosB act-1 – activators of mouse delta FosB homodimer; P13346; purified delta FosB, TAMRA-CDK5 oligo fluorescence polarization; percent of positive-control signal above neutral wells; activation, % at 25 µM; hit rate 0.99% among 340,000;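 active means mean activation above about 17%, with every replicate also reaching it, limit read from the data, passing the limit was not always enough; inconclusive means only one of the two conditions met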
S100A4 inh HTS – inhibitors of human S100A4 binding to myosin IIA peptide; P26447; S100A4/TAMRA-MyoIIA peptide fluorescence polarization; inhibition, % at 10.7 µM; hit rate 0.14% among 360,000;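 active means mean inhibition of at least 70% across replicates, with every replicate also reaching that level; inconclusive means mean inhibition reaches 70% but some replicates fall short; inactive means mean inhibition below 70%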
Target sequence (P26447 whole entry, looked up): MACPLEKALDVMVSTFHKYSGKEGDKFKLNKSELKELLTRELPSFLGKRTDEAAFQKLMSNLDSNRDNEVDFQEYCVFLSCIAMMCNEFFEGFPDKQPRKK
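assay system = human S100A4 monomer with TAMRA-labelled myosin IIA peptide | also added = labelled myosin peptide probe, 5 nM | incubation = 5 min between mix addition and reading | control set = DMSO and TFP controls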
AF4-AF9 inh – inhibitors of human MLL-AF4/AF9 interaction | P42568 | AlphaScreen, biotin-AF4 peptide binding to FLAG-AF9 | inhibition, % at 10 µM | hit rate 0.47% among 350,000 | AID 651704;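 active means every replicate reaching a set inhibition limit, whatever the replicate mean, cut at about 25% in these data; inconclusive means mean inhibition reaches that limit but some replicates miss it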;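 further: 0% = plate neutral control median and 100% = total signal loss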
RAD52 inh – blocks human RAD52 DNA annealing. P43351. recombinant RAD52 DNA annealing, FRET fluorescence. inhibition, % at 18.7 µM. hit rate 0.46% among 360,000. AID 651710;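 active means every replicate showing at least 50% inhibition; inconclusive means mean inhibition at least 50% but not in every replicate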
Target sequence (P43351 whole entry, looked up): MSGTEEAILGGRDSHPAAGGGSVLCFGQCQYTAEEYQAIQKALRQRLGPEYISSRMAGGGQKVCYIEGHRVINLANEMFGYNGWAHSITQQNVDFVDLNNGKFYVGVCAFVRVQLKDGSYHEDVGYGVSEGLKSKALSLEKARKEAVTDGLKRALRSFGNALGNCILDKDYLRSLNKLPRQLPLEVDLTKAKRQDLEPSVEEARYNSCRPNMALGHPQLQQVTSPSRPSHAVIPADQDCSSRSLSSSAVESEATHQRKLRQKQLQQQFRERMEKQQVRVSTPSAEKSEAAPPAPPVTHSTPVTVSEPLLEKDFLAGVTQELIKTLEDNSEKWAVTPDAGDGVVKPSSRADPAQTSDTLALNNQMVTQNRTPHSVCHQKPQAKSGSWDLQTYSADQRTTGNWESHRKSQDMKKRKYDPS
RAD54 inh – inhibitors of human RAD54 branch migration | inhibition, % at 10.4 µM | RAD54 Holliday junction branch migration, FAM/BHQ fluorescence | AID 602329 | hit rate 0.14% among 360,000;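 active means mean normalized replicate activity at least 40 and at least half of replicates scoring 40 or more; inconclusive means only one of the two criteria met; inactive means mean below 40 and under half of replicates reaching 40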;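 further: 0% = median of neutral control wells and 100% = median of positive control wells; inhibitors cause a drop in the FAM fluorescence signal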
dFosB act-2 – activators of mouse delta FosB homodimer DNA binding | activation, % at 24.9 µM | shares compounds with dFosB act-1 | AID 588690 | 2,400 tested, under 10 active | purified delta FosB, TAMRA-CDK5 oligo fluorescence polarization; normalised: neutral wells 0, positive control 100;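 active means highest replicate activation at or above 34% and every replicate reaching that threshold; inconclusive means meets only one of the two criteria; inactive means meets neither criterion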;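 further: higher polarization means more probe DNA bound by delta FosB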
An asterisk follows results filed as active.

CC(=O)N(C)C[C@@H]1Oc2ncc(-c3cccc(F)c3)cc2C(=O)N([C@@H](C)CO)C[C@@H]1C was read as S100A4 inh HTS -11, AF4-AF9 inh -1, RAD52 inh 7 and RAD54 inh -1.
Screening CC(=O)c1cn(CC(=O)Nc2ccccc2F)c2ccccc12 returned dFosB act-1 -1, S100A4 inh HTS 0, AF4-AF9 inh 0, RAD52 inh -6 and RAD54 inh 0.
`COc1ccc2oc(C(=O)OCC(=O)Nc3cc(S(=O)(=O)N4CCOCC4)ccc3C)c(C)c2c1` gave dFosB act-1 38*, S100A4 inh HTS -6, AF4-AF9 inh 6, RAD52 inh -20 and dFosB act-2 3.
`Cc1ccc(Cn2nc(C)c(NC(=O)CSc3n[nH]c(C)c3[N+](=O)[O-])c2C)cc1` gave dFosB act-1 30* and dFosB act-2 0.
Screening CCC(C)N1CCN(S(=O)(=O)c2ccc(NC(C)=O)cc2)CC1 (stereo unspecified) returned dFosB act-1 -1, S100A4 inh HTS 1, AF4-AF9 inh -6 and RAD52 inh -15.
`C[C@H]1CN([C@@H](C)CO)C(=O)Cc2cc(NC(=O)CCC(F)(F)F)ccc2O[C@@H]1CN(C)C(=O)Nc1ccc(F)cc1` gave S100A4 inh HTS 3, AF4-AF9 inh -4, RAD52 inh 20 and RAD54 inh 0.
For COc1ccccc1CNC(=O)C1CCCN(S(=O)(=O)c2cccc3nonc23)C1 (stereo unspecified) the results were dFosB act-1 -6, S100A4 inh HTS -6, AF4-AF9 inh -4 and RAD52 inh -14.
Screening CC(=O)N1CCCCN2[C@H](CO)[C@H](c3ccc(C#Cc4ccccc4F)cc3)[C@H]2C1 returned S100A4 inh HTS 11, AF4-AF9 inh 1, RAD52 inh 9 and RAD54 inh -11.
`O=C(Cc1ccccn1)N[C@H]1CC[C@@H](CCn2cc(-c3cccnc3)nn2)O[C@H]1CO` gave S100A4 inh HTS 6, AF4-AF9 inh 0, RAD52 inh -20 and RAD54 inh -6.
Cc1ccc(C)c(NC(=O)COC(=O)c2ccc3c(c2)OCCO3)c1 was read as dFosB act-1 33*, S100A4 inh HTS 6, AF4-AF9 inh 3, RAD52 inh -16, RAD54 inh -2 and dFosB act-2 -14.
`O=C(COC(=O)c1cc([N+](=O)[O-])ccc1NCc1ccccc1Cl)NCC(F)(F)F` gave dFosB act-1 53*, RAD54 inh 1 and dFosB act-2 5.
Cc1ccccc1/C=N/Nc1nc2ccccc2[nH]1 was read as dFosB act-1 -3, S100A4 inh HTS 10, AF4-AF9 inh 5 and RAD52 inh -5.
Screening Cc1ccc(NNC(=O)C(O)(c2cccc(C(F)(F)F)c2)c2cccc(C(F)(F)F)c2)cc1 returned dFosB act-1 77*, S100A4 inh HTS 4, AF4-AF9 inh 6, RAD52 inh -3, RAD54 inh 4 and dFosB act-2 0.
Screening NC(=O)c1nc(-c2cccs2)nc2c1[nH]c(=O)n2-c1ccc(F)cc1 returned dFosB act-1 123*, S100A4 inh HTS -1, AF4-AF9 inh 10, RAD52 inh -68, RAD54 inh 6 and dFosB act-2 1.
O=C(NNc1ccccc1[N+](=O)[O-])Nc1ccccc1 was read as dFosB act-1 3, S100A4 inh HTS 1, AF4-AF9 inh 4 and RAD52 inh -9.
Cc1noc(C)c1NC(=O)NCC[C@@H]1CC[C@H](NC(=O)Nc2cccc(Cl)c2)[C@H](CO)O1 was read as S100A4 inh HTS 20, AF4-AF9 inh 4, RAD52 inh -7 and RAD54 inh -5.
For C[C@H](CO)N1C[C@H](C)[C@@H](CN(C)CC2CC2)Oc2ccc(NC(=O)CCC(F)(F)F)cc2CC1=O the results were S100A4 inh HTS 2, AF4-AF9 inh -2, RAD52 inh 8 and RAD54 inh 0.
`O=C(C[C@H]1C[C@H]2c3cc(NC(=O)C4CCC4)ccc3O[C@H]2[C@H](CO)O1)NCc1cc(F)ccc1F` gave S100A4 inh HTS 5, AF4-AF9 inh -1, RAD52 inh 1 and RAD54 inh 1.
`CC(C)C#Cc1cnc2c(c1)C(=O)N([C@@H](C)CO)C[C@@H](C)[C@H](CN(C)C(=O)Cc1ccccn1)O2` gave S100A4 inh HTS -4, AF4-AF9 inh -9, RAD52 inh -4 and RAD54 inh -14.
Screening COc1ccc(CC(=O)Nc2ccc(-c3nnc(-c4ccccc4)o3)cc2)cc1OC returned dFosB act-1 120*, S100A4 inh HTS -3, AF4-AF9 inh -61, RAD52 inh -14, RAD54 inh 8 and dFosB act-2 -7.
For Cc1ccc(NCc2nnc(SCC(=O)c3ccc4c(c3)OCCO4)o2)c(C)c1 the results were dFosB act-1 29*, S100A4 inh HTS -5, AF4-AF9 inh -3, RAD52 inh -20, RAD54 inh 7 and dFosB act-2 2.
For CN(C(=O)COC(=O)c1c2c(nc3ccccc13)/C(=C/c1cccc([N+](=O)[O-])c1)CCC2)C1CCS(=O)(=O)C1 (stereo unspecified) the results were dFosB act-1 17*, S100A4 inh HTS -4, AF4-AF9 inh 4, RAD52 inh -8 and dFosB act-2 -2.
Screening C[C@@H]1CCCCO[C@@H](CN(C)C)[C@H](C)CN([C@@H](C)CO)C(=O)c2cc(NC(=O)Nc3ccc4c(c3)OCO4)ccc2O1 returned S100A4 inh HTS 8, AF4-AF9 inh -1, RAD52 inh 0 and RAD54 inh 6.
`CC(=O)Nc1ccc(NC2=C(Cl)C(=O)c3ccccc3C2=O)cc1` gave S100A4 inh HTS -4, AF4-AF9 inh -3 and RAD52 inh -11.
For CC(OC(=O)c1cc2ccccc2cc1O)C(=O)Nc1ccc(S(N)(=O)=O)cc1 (stereo unspecified) the results were dFosB act-1 25*, S100A4 inh HTS -3, AF4-AF9 inh -13, RAD52 inh -2, RAD54 inh -1 and dFosB act-2 0.
O=C(C[C@H]1C[C@H]2c3cc(NC(=O)CC4CC4)ccc3O[C@H]2[C@@H](CO)O1)NCc1cccnc1 was read as S100A4 inh HTS 2, AF4-AF9 inh 0, RAD52 inh 2 and RAD54 inh -1.
For Cc1ccc(C)c(Cn2c3ccccc3c3cnn(CC(=O)NCc4ccccn4)c(=O)c32)c1 the results were dFosB act-1 21*, S100A4 inh HTS -6, AF4-AF9 inh -2, RAD52 inh -16, RAD54 inh 0 and dFosB act-2 1.
Screening CCCCc1nnc(NC(=O)CCS(=O)(=O)c2ccc(Cl)cc2)s1 returned dFosB act-1 24*, S100A4 inh HTS 2, AF4-AF9 inh -2, RAD52 inh -9, RAD54 inh 3 and dFosB act-2 2.
